Assay results as given in ChEMBL document CHEMBL1145212, “Fluorinated diaryl sulfides as serotonin transporter ligands: synthesis, structure-activity relationship study, and in vivo evaluation of fluorine-18-labeled compounds as PET imaging agents” (J Med Chem, 2005).

Columns and labels:
Type in all cases: cell-based
[1] = molecular target: Sodium-dependent serotonin transporter (Homo sapiens, UniProt P31645); assay: In vitro displacement of [3H]paroxetine from human serotonin transporter expressed in HEK293 cells
[2] = molecular target: Sodium-dependent noradrenaline transporter (Homo sapiens, UniProt P23975); assay: In vitro displacement of [3H]nisoxetine from human norepinephrine transporter expressed in HEK293 cells
How it was run: (§1)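 Competitive binding using cloned human transporters expressed in HEK-293 cells. NET was labelled with [³H]nisoxetine and DAT with [³H]GBR12935, following a previously published procedure.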

[3] = molecular target: Sodium-dependent dopamine transporter (Homo sapiens, UniProt Q01959); assay: In vitro displacement of [3H]GBR-12935 from human dopamine transporter expressed in HEK293 cells; how it was run: as §1
Sodium-dependent dopamine transporter, sequence (Q01959 whole entry): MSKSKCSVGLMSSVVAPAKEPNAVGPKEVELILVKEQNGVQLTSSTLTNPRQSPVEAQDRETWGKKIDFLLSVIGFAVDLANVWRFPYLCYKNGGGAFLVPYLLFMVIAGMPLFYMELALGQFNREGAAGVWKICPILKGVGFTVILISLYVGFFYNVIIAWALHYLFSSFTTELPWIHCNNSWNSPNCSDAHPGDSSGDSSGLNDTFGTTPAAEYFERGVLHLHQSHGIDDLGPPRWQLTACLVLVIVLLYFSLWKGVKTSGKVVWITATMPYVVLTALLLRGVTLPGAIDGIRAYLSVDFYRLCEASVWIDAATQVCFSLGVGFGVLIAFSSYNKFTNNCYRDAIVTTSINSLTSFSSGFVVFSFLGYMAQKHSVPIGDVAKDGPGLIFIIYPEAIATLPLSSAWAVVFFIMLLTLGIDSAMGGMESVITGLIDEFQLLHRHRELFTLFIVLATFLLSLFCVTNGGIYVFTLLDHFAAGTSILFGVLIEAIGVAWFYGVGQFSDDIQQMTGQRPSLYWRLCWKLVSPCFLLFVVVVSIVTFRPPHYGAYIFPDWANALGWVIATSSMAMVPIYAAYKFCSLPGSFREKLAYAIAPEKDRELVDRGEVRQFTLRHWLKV

Sodium-dependent serotonin transporter, sequence (P31645 whole entry): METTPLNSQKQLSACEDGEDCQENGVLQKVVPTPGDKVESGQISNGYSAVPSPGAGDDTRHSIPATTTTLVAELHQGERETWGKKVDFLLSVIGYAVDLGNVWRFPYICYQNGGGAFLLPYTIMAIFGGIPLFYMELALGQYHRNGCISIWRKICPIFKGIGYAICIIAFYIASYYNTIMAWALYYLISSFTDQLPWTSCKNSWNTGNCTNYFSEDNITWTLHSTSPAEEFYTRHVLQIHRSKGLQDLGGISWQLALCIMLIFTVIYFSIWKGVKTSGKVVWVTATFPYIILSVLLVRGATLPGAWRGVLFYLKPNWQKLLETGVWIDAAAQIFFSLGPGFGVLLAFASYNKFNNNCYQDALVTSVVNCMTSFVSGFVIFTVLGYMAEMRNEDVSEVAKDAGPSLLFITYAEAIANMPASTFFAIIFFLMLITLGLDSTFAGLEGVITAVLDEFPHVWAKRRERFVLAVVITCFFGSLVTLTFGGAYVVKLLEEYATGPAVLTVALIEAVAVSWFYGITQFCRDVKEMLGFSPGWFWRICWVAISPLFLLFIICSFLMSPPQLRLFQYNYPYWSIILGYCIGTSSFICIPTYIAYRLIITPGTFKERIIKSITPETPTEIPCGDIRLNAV
Sodium-dependent noradrenaline transporter, sequence (P23975 whole entry): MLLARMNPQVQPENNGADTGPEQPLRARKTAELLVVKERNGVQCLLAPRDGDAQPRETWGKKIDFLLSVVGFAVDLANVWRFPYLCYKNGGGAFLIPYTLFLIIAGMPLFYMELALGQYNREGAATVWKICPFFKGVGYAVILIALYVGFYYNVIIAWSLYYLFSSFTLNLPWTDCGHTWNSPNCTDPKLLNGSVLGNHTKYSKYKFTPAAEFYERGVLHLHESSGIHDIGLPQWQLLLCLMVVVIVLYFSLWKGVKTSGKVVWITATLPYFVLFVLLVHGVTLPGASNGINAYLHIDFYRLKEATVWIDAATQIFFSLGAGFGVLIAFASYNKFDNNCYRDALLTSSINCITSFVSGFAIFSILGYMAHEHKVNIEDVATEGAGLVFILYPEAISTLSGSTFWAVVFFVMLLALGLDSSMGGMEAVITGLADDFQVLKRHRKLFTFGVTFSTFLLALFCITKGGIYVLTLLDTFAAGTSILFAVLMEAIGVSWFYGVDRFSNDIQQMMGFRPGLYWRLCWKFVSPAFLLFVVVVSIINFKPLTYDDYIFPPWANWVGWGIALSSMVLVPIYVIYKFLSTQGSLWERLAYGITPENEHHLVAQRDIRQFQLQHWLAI

Row | Structure (SMILES) | Ki [1] [µM] | Ki [2] [µM] | Ki [3] [µM]
1 | Cc1ccc(Sc2ccccc2CNCCF)c(N)c1 | 0.0713 | 3.91 | 4.43
2 | C=CCNCc1ccccc1Sc1ccc(C)cc1N |  | 3.82 | 2.91
3 | Cc1ccc(Sc2ccccc2CN(C)C)c(N)c1 | 0.00119 |  | 
